# Screening data: PubChem BioAssay, several laboratories
# CHOP inhibitor: blocks CHOP induction under ER stress; AID 2732; 3.8% of 220,000 active; inhibition, % at 10 µM; CHO-K1 CHOP-promoter luciferase, tunicamycin-induced, 15-18 h;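 active = compounds that reduced the stress-induced luciferase reporter signal by more than about 70% of percent inhibition, limit read from the data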;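 note: 0% = tunicamycin plus vehicle and 100% = wells without tunicamycin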
# H9c2 protect: protects H9c2 cardiomyocytes from peroxide injury; protection from H2O2 cell death, % at 20 µM; AID 588492; H2O2 injury protection, ATPLite, 2 h; 0.63% of 360,000 active;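 active = compounds giving at least 50% protection of heart cells from peroxide-induced death in the single-dose screen, raw or plate-pattern-corrected value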;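 note: 0% = DMSO wells with peroxide and 100% = DMSO wells without peroxide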
# XBP1 UPR activ: activators of adaptive arm of unfolded protein response (XBP1); CHO-XBP1 luciferase reporter, IRE1-XBP1 UPR activation, luminescence; percent of tunicamycin response, DMSO as zero; activation, % at 20 µM; 0.33% of 330,000 active;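 active = versus positive control, 20 µM dose yields 30% or more activation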;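 note: 100% = tunicamycin at 10 µg/mL and 0% = DMSO only wells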
#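 Material – CHO cell line with stable XBP1 luciferase reporter · Buffer or medium – F12 plus 10% FBS · Compound – single point, 20 µM final compound, 1% DMSO · Schedule – 16-18 h cell attachment at 37 °C, then 6 h compound exposure · Signal – Steady-Glo luminescence read · Benchmarks – high control tunicamycin 10 µg/mL final, low control DMSO vehicle only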
# UPR CHOP act: activators of apoptotic arm of unfolded protein response (CHOP); CHO-CHOP luciferase reporter, UPR activation, luminescence; percent of tunicamycin response over DMSO baseline; activation, % at 10 µM; 0.34% of 330,000 active; AID 449763;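 active = at 10 µM dose, activation of 40% or more, normalized to positive control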;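 note: 100% = tunicamycin at 10 µg/mL and 0% = DMSO alone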
#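 Evaluation: % reporter activation, DMSO baseline versus tunicamycin full activation; System: CHO-CHOP luciferase reporter cell line; Input: 500 cells/well; Incubation: 6 h compound treatment, 37 °C; Measured by: Steady-Glo luciferase luminescence; Dosing: one dose, 10 µM in 0.5% DMSO; Buffer or medium: F12 medium, 10% FBS; Benchmarks: positive tunicamycin 10 µg/mL, negative DMSO alone.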
# hiPSC survival: enhancers of human iPSC single-cell survival. survival enhancement, % at 20 µM. hiPSC single-cell survival, ATPlite luminescence; 100% = ROCK inhibitor wells, 0% = DMSO. 0.044% of 360,000 active; in the data active = survival enhancement above about 18%;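 note: cells exposed to compounds for 16 hours before the ATP read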
# * = called active by the depositor; nt = not tested or not shown; ! = repeats disagree. Only a selection was taken, and hits are over-represented in it overall.
SMILES,CHOP inhibitor,H9c2 protect,XBP1 UPR activ,UPR CHOP act,hiPSC survival
CC(=O)N1c2ccccc2C2(O)N=C(C)SC12 (stereo not given),104.8*,1.3,-0.1,-0.9,1.0
Cc1csc(NC(=O)CSc2ccc(-c3ccccc3)nn2)n1,-12.1,20.7,0.3,0.8,-0.1
CC(CNC(=O)CN1C(=O)NC2(CCOc3ccccc32)C1=O)c1ccccc1 (stereo not given),nt,1.2,-2.0,-1.7,-0.8
Cc1cc(Cl)c(S(=O)(=O)N2CCCCCC2)cc1OCC(=O)NC1CCCCC1,91.5*,0.2,-0.2,1.5,6.5
Cc1ccc(Cn2ccc(NC(=O)c3cc4nc(-c5ccco5)cc(C(F)(F)F)n4n3)n2)cc1,92.8*,9.0,5.0,1.3,-1.4
CN1CCN(c2oc(COc3ccc(-c4ccccc4)cc3)nc2C#N)CC1,86.9*,-13.3,-0.2,0.1,-2.8
C[C@@H]1CN([C@@H](C)CO)C(=O)c2cc(Br)cnc2O[C@H]1CN(C)C(=O)c1ccccc1F,nt,6.4,nt,nt,-1.7
CN(C(=O)CSc1nc(-c2ccc(C(C)(C)C)cc2)c(C#N)c(=O)[nH]1)C1CCCCC1,nt,-3.5,-4.9,1.8,0.0
Cc1ccc(SCc2cc(=O)[nH]c(N3CCN(Cc4ccc5c(c4)OCO5)CC3)n2)cc1,75.2*,-20.2,-3.9,-0.2,1.3
COc1ccc2cc(C(c3nnnn3CCc3ccccc3)N3CCCC(C)C3)c(=O)[nH]c2c1 (stereo not given),86.8*,2.8,-3.9,-2.0,4.2
Cc1ccc(C)c(S(=O)(=O)N2CCCC2CNC(=O)C(=O)NCCc2ccccc2)c1 (stereo not given),nt,32.3,-0.7,2.8,-0.5
COc1cc(C(=O)N2CCCC(c3cc(C(=O)NCc4ccccc4)no3)C2)cc(OC)c1C (stereo not given),nt,0.1,nt,nt,-1.3
Cc1sc(NC(=O)c2cc(-c3ccccc3)nc3ccccc23)c(C(N)=O)c1C,21.5,42.7,1.6,7.1,0.0
COc1ccc(/C=N/NC(=O)c2ccco2)cc1Cn1nc(C)cc1C,12.8,1.4,-1.3,2.0,-3.3
Fc1ccc(NC(=S)NCCc2ccc(Cl)cc2)cc1,24.8,5.4,0.7,3.8,-1.7
O=C(Cn1nnc(-c2ccc(Cl)cc2)n1)NC1CC2CCC1C2 (stereo not given),50.8,-20.9,-1.8,1.2,-0.9
Fc1ccc(CCNC(=S)Nc2ccc(F)c(Cl)c2)cc1,90.4*,-3.3,-2.1,-1.2,-1.5
CC1(C)CC(n2c(=S)[nH]c3ccccc3c2=O)CCO1 (stereo not given),0.2,5.6,-4.8,-2.2,0.3
Cc1ccc(-c2noc(CN3CCN(c4ccccc4F)CC3)n2)cc1,74.4*,-21.9,-0.6,0.7,-1.1
COc1cc2c(cc1NC(=O)CN1C(=O)NC3(CCc4ccccc43)C1=O)oc1ccccc12 (stereo not given),79.4*,9.2,9.9,12.6,-1.3
COc1ccccc1-c1cc2nc(-c3ccccc3)cc(N3CCN(C(=O)c4ccoc4)CC3)n2n1,nt,50.5*,nt,nt,6.3
CCOC(=O)c1cc2occc2n1CC(=O)N1CCOCC1,35.0,-7.8,-3.2,0.0,-0.3
Clc1cc(Br)ccc1OCCOCCOc1cccc2cccnc12,70.6*,-2.3,-3.4,-2.0,0.9
O=C(Nc1ccncc1)c1cc(S(=O)(=O)N2CCCC2)ccc1Cl,nt,-10.1,-0.4,1.0,46.9*
O=c1c2ccccc2nc2c3ccccc3c(NCCO)nn12,-6.5,58.0*,8.4,-1.5,-0.1
SMILES,CHOP inhibitor,H9c2 protect,XBP1 UPR activ,UPR CHOP act,hiPSC survival
COc1ccc(C(=O)c2ccc(Cl)cc2)c2ccccc12,49.4,-4.6,-4.1,0.1,-2.1
CC1CCN(C(=O)c2ccc(N(C)S(C)(=O)=O)cc2)CC1,-6.3,4.2,1.2,-0.3,0.7
CCOc1ccc(NC(=O)COC(=O)c2c[nH]c3ccccc23)cc1,nt,-8.1,nt,nt,1.1
C=CC1=CCN(S(=O)(=O)C(C)(C)C)[C@H]1CCO,nt,-8.4,nt,nt,3.3
COc1ccc(/C=N/N(C(C)=O)c2nc(-c3ccc(C)cc3)cs2)cc1,54.1,-8.1,1.1,5.3,-1.8
Cc1ccccc1Oc1ccc2c(c1)[C@@H]1C[C@H](N(C)C(=O)c3ccco3)[C@H]([C@H](C)O)C(=O)N1CC2,nt,-2.5,nt,nt,4.0
O=C(O)c1cc(N/N=C/c2ccc3c(c2)OCCO3)ccc1Cl,72.2*,-0.2,nt,nt,3.3
CC(C)(C)NC(=O)C1(C)CCC(=O)N1C1CCN(Cc2ccccc2)CC1 (stereo not given),nt,5.3,nt,nt,-0.2
C[C@H](NC(=O)c1nc[nH]c1C(=O)NCC(=O)OCc1ccccc1)C(=O)OCc1ccccc1,nt,76.9*,-2.0,-1.8,2.2
N/C(=N\OC(=O)c1ccc(Br)cc1)c1ccccc1,-19.7,-19.3,-3.5,-1.3,-0.6
O=S(=O)(c1ccccc1)N1CCN(c2nc(-c3cccnc3)nc3ccccc23)CC1,nt,57.9*,-0.4,2.5,3.2
O=C(COc1ccc(S(=O)(=O)NC2CCCCC2)cc1Cl)Nc1ccc2c(c1)OCO2,85.6*,-16.5,-0.4,1.7,-1.2
CCn1c(=O)c(C(=O)NC(C)C)c(O)c2ccccc21,72.3*,-5.7,-1.2,0.0,-0.5
CC(C)c1ccc(OCCCCCN2CCOCC2)cc1,nt,-4.6,1.3,2.5,1.2
COc1ccc(C(=O)c2ccccc2)c2c(O)ccc(C(=O)c3ccccc3)c12,85.9*,-21.6,-3.2,-2.2,5.6
CCC(=O)N1CCCC(C)(C(=O)NS(=O)(=O)c2ccccc2Cl)C1 (stereo not given),nt,-1.6,nt,nt,-1.3
COc1cc(OC)cc(-c2cc3nc(C)c(CCC(=O)O)c(C)n3n2)c1,95.0*,4.9,nt,nt,-0.2
CCOc1cc(/C=C2\SC(=N)N(c3nccs3)C2=O)ccc1OCCN1CCOCC1,-160.0,53.9*,8.2,10.2,3.9
CCNC(=O)C1CCCN(C(=O)Cc2ccc3ccccc3c2)CC1 (stereo not given),nt,0.5,nt,nt,-0.2
COc1cc(-c2nnc(-c3ccc(N4CCOCC4)cc3)o2)cc(OC)c1OC,nt,53.1*,5.7,-2.8,-0.5
COc1ccc(-c2csc3nc[nH]c(=O)c23)cc1OC,nt,0.1,-4.0,-1.6,0.0
O=C(NC12CC3CC(CC(C3)C1)C2)C1CC(=O)N(c2ccccc2)C1 (stereo not given),26.5,3.0,-4.0,0.7,0.8
Cc1ccc(S(=O)(=O)N2CCC(=O)N(CCOCc3cccc(C)c3)CC2)cc1,7.8,-3.5,-0.6,-0.5,0.3
CCOC(=O)Cn1c(=NC(=O)c2ccc([N+](=O)[O-])s2)sc2ccccc21,80.5*,-14.4,-1.3,0.2,-1.5
O=C(COc1ccc(-c2ccccc2)cc1)N/N=C/c1ccccc1Br,-28.8,-3.0,0.0,-1.8,0.9
COc1ccc(N2CCN(C(=O)c3ccc4c(c3)[nH]c(=S)n3c5ccccc5nc43)CC2)cc1,73.1*,nt,-2.0,1.3,nt
Nc1ncnc2c1nc(Br)n2C1OC2COP(=O)(O)O[C@@H]2C1O (stereo not given in full),-15.2,nt,nt,nt,nt
COc1cc2c(cc1NC(=S)Nc1cccc(C(F)(F)F)c1)oc1ccccc12,70.6*,-6.4,0.1,1.1,-2.1
